{"source": "ChEMBL document CHEMBL1123394", "about": "“Systematic synthesis and biological evaluation of alpha- and beta-D-xylofuranosyl nucleosides of the five naturally occurring bases in nucleic acids and related analogues” (J Med Chem, 1986)", "format_in_all_cases": "functional", "key": {"[1]": {"experiment": "Antiviral activity was measured against Herpes simplex virus (HSV-2 G) in rabbit kidney cells.", "details": "Oryctolagus cuniculus", "outline": "(§1)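 Inhibition of virus-induced cytopathogenicity scored in cell culture monolayers. Test compounds dissolved in growth medium at 100, 10, or 1 μg/mL or less.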"}, "[2]": {"system": "Vero", "experiment": "Antiviral activity was measured against forest virus in african green monkey kidney (Vero B) cells.", "details": "Chlorocebus sabaeus", "outline": "as §1"}, "[3]": {"system": "Vero", "experiment": "Concentration required for microscopically detectable alteration of the normal cell morphology in Vero B cells.", "details": "Chlorocebus sabaeus", "outline": "(§2)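 Host-cell morphology inspected microscopically for detectable alteration, with compounds in growth medium at up to 200 or 400 μg/mL.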"}, "[4]": {"system": "Vero", "experiment": "Antiviral activity was measured against Reo virus-1 in african green monkey kidney (Vero B) cells.", "details": "Chlorocebus sabaeus", "outline": "as §1"}, "[5]": {"system": "HeLa", "experiment": "Antiviral activity was measured against Vesicular stomatitis virus in HeLa cells.", "details": "Homo sapiens", "outline": "(§3)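 Inhibition of virus-induced cytopathogenicity in cell culture. Compounds were dissolved in growth medium at 100, 10 or 1 μg/mL or less.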"}, "[6]": {"experiment": "Antiviral activity was measured against Herpes simplex virus (HSV-1 KOS) in rabbit kidney cells.", "details": "Oryctolagus cuniculus", "outline": "as §3"}, "[7]": {"experiment": "Concentration required for microscopically detectable alteration of the normal cell morphology in PRK cells.", "details": "Oryctolagus cuniculus", "outline": "as §2"}, "[8]": {"system": "Vero", "experiment": "Antiviral activity was measured against Parainfluenza virus-3 in african green monkey kidney (Vero B) cells.", "details": "Chlorocebus sabaeus", "outline": "as §1"}, "[9]": {"experiment": "Antiviral activity was measured against Vaccinia virus in rabbit kidney cells.", "details": "Oryctolagus cuniculus", "outline": "as §3"}, "[10]": {"system": "WI-38", "experiment": "Antiviral activity was measured against Rhino virus-1A in human diploid (WI-38) cells.", "outline": "as §1"}, "[11]": {"system": "Vero", "experiment": "Antiviral activity was measured against Coxsackie virus B4 in african green monkey kidney (Vero B) cells.", "details": "Chlorocebus sabaeus", "outline": "as §1"}, "[12]": {"system": "HeLa", "experiment": "Antiviral activity was measured against Polio virus-1 in HeLa cells.", "details": "Homo sapiens", "outline": "as §3"}, "[13]": {"system": "Vero", "experiment": "Antiviral activity was measured against Sindbis virus in african green monkey kidney (Vero B) cells.", "details": "Chlorocebus sabaeus", "outline": "as §1"}, "[14]": {"system": "WI-38", "experiment": "Antiviral activity was measured against Rhino virus-9 in human diploid (WI-38) cells.", "outline": "as §1"}, "[15]": {"system": "HeLa", "experiment": "Concentration required for microscopically detectable alteration of the normal cell morphology in HeLa cells.", "details": "Homo sapiens", "outline": "as §2"}, "[16]": {"system": "WI-38", "experiment": "Concentration required for microscopically detectable alteration of the normal cell morphology in Wi-38 cells.", "details": "Homo sapiens", "outline": "as §2"}, "[17]": {"experiment": "Antiviral activity was measured against Vesicular stomatitis virus in rabbit kidney cells.", "details": "Oryctolagus cuniculus", "outline": "as §3"}, "[18]": {"system": "HeLa", "experiment": "Antiviral activity was measured against Coxsackie virus B4 in HeLa cells.", "details": "Homo sapiens", "outline": "as §3"}, "[19]": {"experiment": "Antiviral activity was measured against vesicular stomatitis virus in rabbit kidney cells.", "details": "Oryctolagus cuniculus", "outline": "as §3"}, "[20]": {"system": "HeLa", "experiment": "Antiviral activity was measured against vesicular stomatitis virus in HeLa cells.", "details": "Homo sapiens", "outline": "as §3"}, "[21]": {"experiment": "Antiviral activity was measured against vaccinia virus in rabbit kidney cells.", "details": "Oryctolagus cuniculus", "outline": "as §3"}, "[22]": {"system": "HeLa", "experiment": "Antiviral activity was measured against polio virus-1 in HeLa cells.", "details": "Homo sapiens", "outline": "as §3"}, "[23]": {"experiment": "Number of living cells on the proliferation of mouse myeloma cells SP2 was measured at concentration 1 ug/mL at 96 h.", "outline": "(§4)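 Mouse myeloma SP2 cells seeded at 123 × 10^3 cells and exposed to compound at 1, 10 or 100 μg/mL in growth medium. Living cells counted at 0, 48 and 96 h alongside untreated controls.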"}, "[24]": {"experiment": "Number of living cells on the proliferation of mouse myeloma cells SP2 was measured at concentration 100 ug/mL at 0h.", "outline": "as §4"}, "[25]": {"experiment": "Number of living cells on the proliferation of mouse myeloma cells SP2 was measured at concentration 100 ug/mL at 96 h.", "outline": "as §4"}, "[26]": {"experiment": "Number of living cells on the proliferation of mouse myeloma cells SP2 was measured at concentration 10 ug/mL at 48 hr.", "outline": "as §4"}, "[27]": {"experiment": "Number of living cells on the proliferation of mouse myeloma cells SP2 was measured at concentration 100 ug/mL at 48 hr.", "outline": "as §4"}, "[28]": {"experiment": "Concentration required to reduce protein synthesis in primary rabbit kidney cells usingi [3H2-4,5]leucine incorporation", "details": "Oryctolagus cuniculus, read-out: ID50 (the source's name)", "outline": "(§5)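 Primary rabbit kidney cells with compounds in growth medium at 100, 10, or 1 μg/mL or less. Cell number and incorporation of [3H-methyl]dThd (DNA), [3H-5]Urd (RNA) or [3H2-4,5]leucine (protein) measured. ID50 taken as the dose giving 50% reduction in cell number or in DNA, RNA or protein synthesis.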"}, "[29]": {"experiment": "Number of living cells on the proliferation of mouse myeloma cells SP2 was measured at concentration 1 ug/mL at 48 hr.", "outline": "as §4"}, "[30]": {"experiment": "Concentration required to reduce RNA synthesis in primary rabbit kidney cells using [3H-5]-Urd incorporation", "details": "Oryctolagus cuniculus, read-out: ID50 (the source's name)", "outline": "as §5"}, "[31]": {"experiment": "Dose required to reduce primary rabbit kidney cell growth", "details": "Oryctolagus cuniculus, read-out: ID50 (the source's name)", "outline": "as §5"}, "[32]": {"experiment": "Concentration required to reduce DNA synthesis in primary rabbit kidney cells using [3H-Methyl]-dThd incorporation", "details": "Oryctolagus cuniculus, read-out: ID50 (the source's name)", "outline": "as §5"}, "[33]": {"experiment": "Number of living cells on the proliferation of mouse myeloma cells SP2 was measured at concentration 1 ug/mL at 0h.", "outline": "as §4"}, "[34]": {"experiment": "Number of living cells on the proliferation of mouse myeloma cells SP2 was measured at concentration 10 ug/mL at 96 h.", "outline": "as §4"}}}
{"smiles": "NC(=O)c1ncn([C@@H]2O[C@H](CO)[C@@H](O)[C@H]2O)n1", "note": "[RIBAVIRIN]", "values": [{"measurement": "MCC", "setting": "[1]", "result": "> 400", "unit": "µg/mL"}, {"measurement": "MCC", "setting": "[2]", "result": 70, "unit": "µg/mL"}, {"measurement": "MCC", "setting": "[3]", "result": "≥ 400", "unit": "µg/mL"}, {"measurement": "MCC", "setting": "[4]", "result": 7, "unit": "µg/mL"}, {"measurement": "MCC", "setting": "[5]", "result": 20, "unit": "µg/mL"}, {"measurement": "MCC", "setting": "[6]", "result": "> 400", "unit": "µg/mL"}, {"measurement": "MCC", "setting": "[7]", "result": "> 400", "unit": "µg/mL"}, {"measurement": "MCC", "setting": "[8]", "result": 20, "unit": "µg/mL"}, {"measurement": "MCC", "setting": "[9]", "result": 7, "unit": "µg/mL"}, {"measurement": "MCC", "setting": "[10]", "result": 150, "unit": "µg/mL"}, {"measurement": "MCC", "setting": "[11]", "result": 70, "unit": "µg/mL"}, {"measurement": "MCC", "setting": "[12]", "result": 70, "unit": "µg/mL"}, {"measurement": "MCC", "setting": "[13]", "result": 70, "unit": "µg/mL"}, {"measurement": "MCC", "setting": "[14]", "result": 70, "unit": "µg/mL"}, {"measurement": "MCC", "setting": "[15]", "result": "≥ 400", "unit": "µg/mL"}, {"measurement": "MCC", "setting": "[16]", "result": "> 400", "unit": "µg/mL"}, {"measurement": "MCC", "setting": "[17]", "result": 100, "unit": "µg/mL"}, {"measurement": "MCC", "setting": "[18]", "result": 70, "unit": "µg/mL"}]}
{"smiles": "Nc1ncnc2c1ccn2[C@@H]1O[C@H](CO)[C@@H](O)[C@H]1O", "note": "[TUBERCIDIN]", "values": [{"measurement": "MCC", "setting": "[1]", "result": "> 0.1", "unit": "µg/mL"}, {"measurement": "MCC", "setting": "[2]", "result": "> 0.4", "unit": "µg/mL"}, {"measurement": "MCC", "setting": "[3]", "result": "≥ 0.4", "unit": "µg/mL"}, {"measurement": "MCC", "setting": "[4]", "result": 0.1, "unit": "µg/mL"}, {"measurement": "MCC", "setting": "[6]", "result": "> 0.1", "unit": "µg/mL"}, {"measurement": "MCC", "setting": "[7]", "result": "≥ 0.4", "unit": "µg/mL"}, {"measurement": "MCC", "setting": "[19]", "result": 0.07, "unit": "µg/mL"}, {"measurement": "MCC", "setting": "[8]", "result": 0.2, "unit": "µg/mL"}, {"measurement": "MCC", "setting": "[10]", "result": 0.01, "unit": "µg/mL"}, {"measurement": "MCC", "setting": "[20]", "result": 0.07, "unit": "µg/mL"}, {"measurement": "MCC", "setting": "[11]", "result": "> 0.1", "unit": "µg/mL"}, {"measurement": "MCC", "setting": "[13]", "result": "> 0.1", "unit": "µg/mL"}, {"measurement": "MCC", "setting": "[14]", "result": 0.007, "unit": "µg/mL"}, {"measurement": "MCC", "setting": "[21]", "result": "> 0.1", "unit": "µg/mL"}, {"measurement": "MCC", "setting": "[15]", "result": "≥ 1", "unit": "µg/mL"}, {"measurement": "MCC", "setting": "[16]", "result": 0.4, "unit": "µg/mL"}, {"measurement": "MCC", "setting": "[18]", "result": 0.2, "unit": "µg/mL"}, {"measurement": "MCC", "setting": "[22]", "result": 0.2, "unit": "µg/mL"}]}
{"smiles": "Nc1ncnc2c1ncn2[C@@H]1O[C@H](CO)[C@H](O)[C@H]1O", "values": [{"measurement": "MCC", "setting": "[1]", "result": "> 40", "unit": "µg/mL"}, {"measurement": "No. of living cells", "setting": "[23]", "result": 1.368}, {"measurement": "MCC", "setting": "[2]", "result": "> 40", "unit": "µg/mL"}, {"measurement": "MCC", "setting": "[3]", "result": "> 100", "unit": "µg/mL"}, {"measurement": "MCC", "setting": "[4]", "result": "> 40", "unit": "µg/mL"}, {"measurement": "No. of living cells", "setting": "[24]", "result": 0.123}, {"measurement": "MCC", "setting": "[6]", "result": "> 40", "unit": "µg/mL"}, {"measurement": "No. of living cells", "setting": "[25]", "result": 0}, {"measurement": "MCC", "setting": "[7]", "result": "> 100", "unit": "µg/mL"}, {"measurement": "No. of living cells", "setting": "[26]", "result": 0.048}, {"measurement": "No. of living cells", "setting": "[27]", "result": 0.008}, {"measurement": "MCC", "setting": "[8]", "result": "> 40", "unit": "µg/mL"}, {"measurement": "IC50", "setting": "[28]", "result": 37, "unit": "µg/mL"}, {"measurement": "No. of living cells", "setting": "[29]", "result": 0.864}, {"measurement": "IC50", "setting": "[30]", "result": 46, "unit": "µg/mL"}, {"measurement": "IC50", "setting": "[31]", "result": 23, "unit": "µg/mL"}, {"measurement": "MCC", "setting": "[10]", "result": 20, "unit": "µg/mL"}, {"measurement": "MCC", "setting": "[11]", "result": "> 40", "unit": "µg/mL"}, {"measurement": "IC50", "setting": "[32]", "result": 17, "unit": "µg/mL"}, {"measurement": "No. of living cells", "setting": "[33]", "result": 0.123}, {"measurement": "MCC", "setting": "[13]", "result": "> 40", "unit": "µg/mL"}, {"measurement": "MCC", "setting": "[14]", "result": 20, "unit": "µg/mL"}, {"measurement": "MCC", "setting": "[15]", "result": 100, "unit": "µg/mL"}, {"measurement": "No. of living cells", "setting": "[34]", "result": 0.4}, {"measurement": "MCC", "setting": "[16]", "result": 200, "unit": "µg/mL"}, {"measurement": "MCC", "setting": "[18]", "result": "> 40", "unit": "µg/mL"}]}
